How the values were obtained:
[1] = molecular target: MAP kinase-interacting serine/threonine-protein kinase 2 (Homo sapiens) (UniProt Q9HBH9); assay: Inhibition of MNK2 assessed as residual activity at 10 uM
Summary of the method: (§1)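 Panel screen by radioactive kinase assay at a single inhibitor concentration. Score is the percent activity remaining relative to DMSO controls (100%).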

[2] = molecular target: Epidermal growth factor receptor (Homo sapiens, UniProt P00533); assay: Inhibition of EGFR by HTRF assay
[3] = molecular target: Maternal embryonic leucine zipper kinase (Homo sapiens) (UniProt Q14680); assay: Inhibition of MELK assessed as residual activity at 10 uM
Sequence of Maternal embryonic leucine zipper kinase (Homo sapiens) (Q14680 whole entry, looked up): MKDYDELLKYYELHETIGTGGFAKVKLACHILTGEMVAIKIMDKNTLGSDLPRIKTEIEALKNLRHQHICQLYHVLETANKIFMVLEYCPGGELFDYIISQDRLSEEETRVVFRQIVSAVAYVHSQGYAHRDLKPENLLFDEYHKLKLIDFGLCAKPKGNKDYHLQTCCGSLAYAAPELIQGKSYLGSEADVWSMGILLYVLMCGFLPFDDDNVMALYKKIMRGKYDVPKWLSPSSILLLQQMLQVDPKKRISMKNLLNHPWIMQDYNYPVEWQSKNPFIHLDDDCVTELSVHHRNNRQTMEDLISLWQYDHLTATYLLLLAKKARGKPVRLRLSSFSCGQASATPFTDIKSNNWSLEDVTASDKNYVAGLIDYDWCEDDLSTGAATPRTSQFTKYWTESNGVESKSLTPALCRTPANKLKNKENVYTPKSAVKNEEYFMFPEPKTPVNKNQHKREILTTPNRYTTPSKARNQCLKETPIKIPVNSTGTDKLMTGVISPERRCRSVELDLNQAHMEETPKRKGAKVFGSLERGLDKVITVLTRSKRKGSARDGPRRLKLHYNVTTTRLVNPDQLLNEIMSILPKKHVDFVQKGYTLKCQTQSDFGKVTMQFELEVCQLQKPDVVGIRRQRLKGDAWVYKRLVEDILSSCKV
Summary of the method: (§2)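 Kinase panel screen run as a radioactive activity assay at single compound concentration. Score reported as percent activity remaining relative to DMSO controls (100%).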

[4] = molecular target: RAC-beta serine/threonine-protein kinase (Homo sapiens) (UniProt P31751); assay: Inhibition of PKBbeta assessed as residual activity at 10 uM; summary of the method: as §1
Sequence of RAC-beta serine/threonine-protein kinase (Homo sapiens) (P31751 whole entry): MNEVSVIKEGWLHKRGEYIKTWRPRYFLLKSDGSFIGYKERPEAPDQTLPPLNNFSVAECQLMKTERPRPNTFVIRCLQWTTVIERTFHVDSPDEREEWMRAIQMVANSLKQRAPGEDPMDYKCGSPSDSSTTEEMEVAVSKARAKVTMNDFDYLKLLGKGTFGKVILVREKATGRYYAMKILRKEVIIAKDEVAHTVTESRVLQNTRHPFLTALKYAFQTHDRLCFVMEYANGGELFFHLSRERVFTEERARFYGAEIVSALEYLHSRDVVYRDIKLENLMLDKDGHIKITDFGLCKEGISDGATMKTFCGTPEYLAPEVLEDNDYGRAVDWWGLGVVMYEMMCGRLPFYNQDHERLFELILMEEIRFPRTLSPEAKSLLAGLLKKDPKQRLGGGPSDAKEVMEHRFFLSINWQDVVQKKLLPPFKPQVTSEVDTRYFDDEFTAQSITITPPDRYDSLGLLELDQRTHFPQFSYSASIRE

[5] = molecular target: T1, Inhibitor of nuclear factor kappa-B kinase subunit beta (Homo sapiens) (UniProt O14920); assay: Inhibition of IKK-beta assessed as residual activity at 10 uM; summary of the method: as §2
T1 sequence (whole entry): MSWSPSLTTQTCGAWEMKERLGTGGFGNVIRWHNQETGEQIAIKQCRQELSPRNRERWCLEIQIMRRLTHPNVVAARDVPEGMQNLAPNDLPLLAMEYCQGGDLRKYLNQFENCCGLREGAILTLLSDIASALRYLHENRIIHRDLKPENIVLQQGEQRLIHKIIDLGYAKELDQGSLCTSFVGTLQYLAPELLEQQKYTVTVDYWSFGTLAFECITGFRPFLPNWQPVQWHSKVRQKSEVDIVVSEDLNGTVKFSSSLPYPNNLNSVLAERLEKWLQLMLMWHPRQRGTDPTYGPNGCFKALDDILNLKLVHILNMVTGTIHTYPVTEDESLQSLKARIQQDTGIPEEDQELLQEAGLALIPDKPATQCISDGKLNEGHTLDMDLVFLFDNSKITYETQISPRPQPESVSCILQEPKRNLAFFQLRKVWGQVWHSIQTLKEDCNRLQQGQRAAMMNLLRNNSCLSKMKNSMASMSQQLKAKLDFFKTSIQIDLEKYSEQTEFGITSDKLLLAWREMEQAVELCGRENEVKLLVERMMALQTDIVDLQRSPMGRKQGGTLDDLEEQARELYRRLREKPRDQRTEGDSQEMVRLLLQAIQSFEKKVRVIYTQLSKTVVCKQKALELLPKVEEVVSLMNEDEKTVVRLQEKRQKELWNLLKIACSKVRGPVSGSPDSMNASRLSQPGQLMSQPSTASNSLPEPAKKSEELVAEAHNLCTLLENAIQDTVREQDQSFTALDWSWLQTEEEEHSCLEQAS

[6] = molecular target: Misshapen-like kinase 1 (Homo sapiens) (UniProt Q8N4C8); assay: Inhibition of MINK1 assessed as residual activity at 10 uM; summary of the method: as §2
Sequence of Misshapen-like kinase 1 (Homo sapiens) (Q8N4C8 whole entry, looked up): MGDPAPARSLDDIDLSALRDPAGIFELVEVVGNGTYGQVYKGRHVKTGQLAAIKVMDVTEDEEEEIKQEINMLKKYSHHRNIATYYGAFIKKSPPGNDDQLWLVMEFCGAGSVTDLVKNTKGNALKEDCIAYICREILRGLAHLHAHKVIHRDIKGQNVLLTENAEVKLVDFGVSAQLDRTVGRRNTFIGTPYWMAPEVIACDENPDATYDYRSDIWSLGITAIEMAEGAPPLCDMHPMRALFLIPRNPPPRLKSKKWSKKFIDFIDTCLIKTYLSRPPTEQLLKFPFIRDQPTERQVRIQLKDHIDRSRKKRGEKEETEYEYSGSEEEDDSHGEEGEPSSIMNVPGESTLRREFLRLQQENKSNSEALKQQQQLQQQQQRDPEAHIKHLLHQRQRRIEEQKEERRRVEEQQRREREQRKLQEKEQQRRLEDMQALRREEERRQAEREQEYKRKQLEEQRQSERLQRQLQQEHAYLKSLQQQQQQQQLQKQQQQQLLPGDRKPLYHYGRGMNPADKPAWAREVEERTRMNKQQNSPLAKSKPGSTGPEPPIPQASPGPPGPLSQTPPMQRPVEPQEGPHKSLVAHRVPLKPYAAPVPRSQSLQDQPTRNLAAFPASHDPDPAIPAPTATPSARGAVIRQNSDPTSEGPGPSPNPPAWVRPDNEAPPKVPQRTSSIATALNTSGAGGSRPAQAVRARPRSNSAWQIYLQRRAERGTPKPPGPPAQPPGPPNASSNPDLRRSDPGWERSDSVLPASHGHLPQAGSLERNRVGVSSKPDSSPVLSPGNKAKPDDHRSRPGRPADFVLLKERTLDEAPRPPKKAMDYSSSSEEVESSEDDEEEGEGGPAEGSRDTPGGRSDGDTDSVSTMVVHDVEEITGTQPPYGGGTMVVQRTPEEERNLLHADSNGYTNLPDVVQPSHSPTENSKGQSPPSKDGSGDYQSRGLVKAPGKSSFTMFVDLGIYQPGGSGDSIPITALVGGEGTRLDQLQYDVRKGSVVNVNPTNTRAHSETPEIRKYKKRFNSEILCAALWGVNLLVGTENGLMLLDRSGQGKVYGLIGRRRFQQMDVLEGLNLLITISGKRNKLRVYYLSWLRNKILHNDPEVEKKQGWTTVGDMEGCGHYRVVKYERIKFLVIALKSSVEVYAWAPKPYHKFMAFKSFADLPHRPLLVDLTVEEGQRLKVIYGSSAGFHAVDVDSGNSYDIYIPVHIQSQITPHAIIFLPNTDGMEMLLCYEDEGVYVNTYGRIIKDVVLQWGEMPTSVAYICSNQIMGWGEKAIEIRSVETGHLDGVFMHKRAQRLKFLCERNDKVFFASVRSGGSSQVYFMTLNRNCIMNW

[7] = molecular target: T2, Dual specificity tyrosine-phosphorylation-regulated kinase 2 (Homo sapiens) (UniProt Q92630); assay: Inhibition of DYRK2 assessed as residual activity at 10 uM; summary of the method: as §2
T2 sequence (whole entry): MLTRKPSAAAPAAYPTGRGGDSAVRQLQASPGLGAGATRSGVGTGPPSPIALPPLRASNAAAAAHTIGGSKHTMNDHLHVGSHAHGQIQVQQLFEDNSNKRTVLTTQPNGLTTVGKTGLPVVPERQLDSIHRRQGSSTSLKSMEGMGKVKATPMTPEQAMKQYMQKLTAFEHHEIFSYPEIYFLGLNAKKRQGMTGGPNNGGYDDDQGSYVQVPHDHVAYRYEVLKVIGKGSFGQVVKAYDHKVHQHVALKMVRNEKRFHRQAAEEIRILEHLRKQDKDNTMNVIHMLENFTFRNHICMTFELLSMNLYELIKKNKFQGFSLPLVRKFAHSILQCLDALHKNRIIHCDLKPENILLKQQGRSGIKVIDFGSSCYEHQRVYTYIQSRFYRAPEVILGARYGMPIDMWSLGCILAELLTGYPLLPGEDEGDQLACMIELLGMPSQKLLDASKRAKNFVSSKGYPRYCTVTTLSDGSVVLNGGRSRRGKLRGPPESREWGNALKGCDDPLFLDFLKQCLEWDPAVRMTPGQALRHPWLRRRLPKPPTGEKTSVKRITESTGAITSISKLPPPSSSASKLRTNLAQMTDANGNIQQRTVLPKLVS

[8] = molecular target: Aurora kinase B (Homo sapiens) (UniProt Q96GD4); assay: Inhibition of aurora B assessed as residual activity at 10 uM; summary of the method: as §1
Sequence of Aurora kinase B (Homo sapiens) (Q96GD4 whole entry): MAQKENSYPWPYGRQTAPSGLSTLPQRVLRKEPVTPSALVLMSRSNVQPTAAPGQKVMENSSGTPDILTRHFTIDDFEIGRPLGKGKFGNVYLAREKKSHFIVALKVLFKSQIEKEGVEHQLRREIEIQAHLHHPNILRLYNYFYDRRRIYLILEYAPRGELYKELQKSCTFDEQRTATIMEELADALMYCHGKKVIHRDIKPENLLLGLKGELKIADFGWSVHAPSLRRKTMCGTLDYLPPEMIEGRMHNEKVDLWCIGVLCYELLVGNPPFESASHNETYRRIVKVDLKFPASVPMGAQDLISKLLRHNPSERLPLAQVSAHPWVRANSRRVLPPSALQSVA

[9] = Inhibition of VEGFR assessed as residual activity at 10 uM; summary of the method: as §1
[10] = molecular target: Serine/threonine-protein kinase N2 (Homo sapiens) (UniProt Q16513); assay: Inhibition of PRK2 assessed as residual activity at 10 uM; summary of the method: as §1
Sequence of Serine/threonine-protein kinase N2 (Homo sapiens) (Q16513 whole entry, looked up): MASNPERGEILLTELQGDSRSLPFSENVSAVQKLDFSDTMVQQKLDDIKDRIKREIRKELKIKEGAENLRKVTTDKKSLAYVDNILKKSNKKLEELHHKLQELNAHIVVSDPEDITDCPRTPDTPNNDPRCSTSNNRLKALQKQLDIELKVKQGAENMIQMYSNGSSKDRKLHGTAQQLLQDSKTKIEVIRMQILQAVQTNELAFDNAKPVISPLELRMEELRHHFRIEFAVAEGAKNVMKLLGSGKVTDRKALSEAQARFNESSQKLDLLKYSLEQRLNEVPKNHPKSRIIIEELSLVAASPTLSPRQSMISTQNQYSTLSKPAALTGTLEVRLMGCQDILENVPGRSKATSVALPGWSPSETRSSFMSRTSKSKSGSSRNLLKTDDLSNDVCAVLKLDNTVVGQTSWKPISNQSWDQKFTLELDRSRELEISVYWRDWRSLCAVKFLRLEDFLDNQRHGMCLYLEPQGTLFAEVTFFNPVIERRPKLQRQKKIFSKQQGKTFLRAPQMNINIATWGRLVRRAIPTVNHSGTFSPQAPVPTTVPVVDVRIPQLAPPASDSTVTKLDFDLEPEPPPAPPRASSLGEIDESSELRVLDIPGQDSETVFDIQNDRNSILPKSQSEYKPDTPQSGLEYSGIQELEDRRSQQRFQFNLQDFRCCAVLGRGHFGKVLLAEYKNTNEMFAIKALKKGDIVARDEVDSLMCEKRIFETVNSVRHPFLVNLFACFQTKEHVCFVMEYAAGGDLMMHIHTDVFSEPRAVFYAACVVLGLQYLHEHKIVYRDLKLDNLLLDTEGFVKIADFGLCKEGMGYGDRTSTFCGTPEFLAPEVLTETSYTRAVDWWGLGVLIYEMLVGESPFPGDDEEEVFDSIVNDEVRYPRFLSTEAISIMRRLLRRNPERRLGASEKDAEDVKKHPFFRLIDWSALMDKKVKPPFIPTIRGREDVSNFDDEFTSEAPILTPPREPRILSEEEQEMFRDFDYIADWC

[11] = molecular target: T3, Serine/threonine-protein kinase D1 (Homo sapiens) (UniProt Q15139); assay: Inhibition of PKDl assessed as residual activity at 10 uM; summary of the method: as §1
T3 sequence (whole entry): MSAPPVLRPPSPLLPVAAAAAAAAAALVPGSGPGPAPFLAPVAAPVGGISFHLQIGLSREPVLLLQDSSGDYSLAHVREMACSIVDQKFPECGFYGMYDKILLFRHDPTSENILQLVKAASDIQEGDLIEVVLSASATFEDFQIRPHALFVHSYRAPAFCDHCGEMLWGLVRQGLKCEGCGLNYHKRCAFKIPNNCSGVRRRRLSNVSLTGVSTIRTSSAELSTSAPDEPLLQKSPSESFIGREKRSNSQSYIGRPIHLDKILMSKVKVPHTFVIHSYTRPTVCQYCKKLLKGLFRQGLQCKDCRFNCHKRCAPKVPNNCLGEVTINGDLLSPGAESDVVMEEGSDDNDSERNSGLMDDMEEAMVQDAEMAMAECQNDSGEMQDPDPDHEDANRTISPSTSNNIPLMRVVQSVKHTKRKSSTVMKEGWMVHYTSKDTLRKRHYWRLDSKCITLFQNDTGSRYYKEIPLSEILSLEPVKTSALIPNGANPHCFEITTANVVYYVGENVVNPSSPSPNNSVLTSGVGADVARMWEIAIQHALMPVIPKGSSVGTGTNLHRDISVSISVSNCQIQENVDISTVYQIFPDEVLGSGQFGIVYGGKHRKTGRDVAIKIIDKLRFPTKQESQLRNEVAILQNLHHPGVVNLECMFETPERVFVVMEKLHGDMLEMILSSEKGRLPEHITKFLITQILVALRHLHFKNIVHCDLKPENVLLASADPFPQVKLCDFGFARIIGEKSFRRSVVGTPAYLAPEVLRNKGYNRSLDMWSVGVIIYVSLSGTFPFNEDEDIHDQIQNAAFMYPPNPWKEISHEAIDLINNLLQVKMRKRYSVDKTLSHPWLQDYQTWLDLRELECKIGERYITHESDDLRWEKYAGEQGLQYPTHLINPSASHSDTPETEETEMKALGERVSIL

Sequence of MAP kinase-interacting serine/threonine-protein kinase 2 (Homo sapiens) (Q9HBH9 whole entry, looked up): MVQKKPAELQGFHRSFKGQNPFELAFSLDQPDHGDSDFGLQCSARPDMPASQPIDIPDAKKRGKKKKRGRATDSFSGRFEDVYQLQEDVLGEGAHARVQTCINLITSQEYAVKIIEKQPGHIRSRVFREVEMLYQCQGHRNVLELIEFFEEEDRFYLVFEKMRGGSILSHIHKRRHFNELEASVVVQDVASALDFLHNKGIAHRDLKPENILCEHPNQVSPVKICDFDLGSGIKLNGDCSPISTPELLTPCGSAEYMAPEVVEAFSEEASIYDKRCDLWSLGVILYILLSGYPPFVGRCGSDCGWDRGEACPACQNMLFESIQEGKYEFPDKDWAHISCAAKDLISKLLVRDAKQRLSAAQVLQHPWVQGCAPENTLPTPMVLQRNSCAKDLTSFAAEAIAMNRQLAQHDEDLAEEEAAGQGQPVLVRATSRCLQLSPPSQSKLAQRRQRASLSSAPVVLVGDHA

Structure (SMILES) | Activity [1] | IC50 [2] | Activity [3] | Activity [4] | Activity [5] | Activity [6] | Activity [7] | Activity [8] | Activity [9] | Activity [10] | Activity [11]
CN1CCN(CCC(=O)Nc2ccc3c(C#N)cnc(Nc4cccc(Br)c4)c3c2)CC1 | 85% | 1300 nM | 89% | 87% | 88% | 54% | 83% | 42% | 88% | 90% | 83%
CN(C)C/C=C/C(=O)Nc1ccc2c(C#N)cnc(Nc3cccc(Br)c3)c2c1 | 92% | 150 nM | 75% | 37% | 79% | 58% | 68% | 33% | 74% | 100% | 79%
CN(C)CCCC(=O)Nc1ccc2c(C#N)cnc(Nc3cccc(Br)c3)c2c1 | 100% |  | 80% | 85% | 84% | 59% | 70% | 41% | 87% | 98% | 75%

Reference: ChEMBL document CHEMBL1641579, “Synthesis and biological evaluation of 7-substituted-1-(3-bromophenylamino)isoquinoline-4-carbonitriles as inhibitors of myosin light chain kinase and epidermal growth factor receptor” (Bioorg Med Chem, 2011)
